Laboratory results as given in publication PMC4492447 (Journal of medicinal chemistry, 2012).

Tests used:
[1] = SD rats, 2–3 h postdose; cited from earlier work
[2] = biological target: T1, CB1 (Homo sapiens, UniProt P21554); type: cell-based
[3] = system: MDCK-mdr1 cells; test: MDCK-mdr1 permeability assay; type: in vitro ADME, canine; details: apical to basal, 10 μM, 1 h at 37 °C
How it was run: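 MDCK cells transfected with human MDR1 grown on filters for 4 days to confluence in DMEM/F12 with 10% FBS and antibiotics. Test compound added apically in HBSS with 25 mM D-glucose, HEPES-buffered to pH 7.4. Apical and basal samples collected, dried under nitrogen, and quantified by LC-MS/MS in MRM mode. Percent transfer apical to basal reported; mean of 2–3 measurements.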

[4] = pharmacokinetic evaluation in vivo, plasma and brain levels after oral dosing; set-up: species or system Sprague–Dawley rats
[5] = metabolic stability in human hepatic S9 fraction; type: in vitro ADME
How it was run: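 Pooled mixed-gender human hepatic S9 at 1 mg/mL, test compound at 10 μM final. Buffer: 50 mM potassium phosphate pH 7.4, 3 mM MgCl2, NADPH-regenerating system (1 mM NADP, 5 mM glucose-6-phosphate, 1 unit/mL G6PDH). Triplicates sampled at 0, 15, 30, 60, 120 min. Stopped with 3 vol acetonitrile; LC-MS/MS against standard curves in blank matrix. Read-out is percent remaining.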

[6] = biological target: T1, CB1; type: binding; details: selectivity, [3H]CP55940 displacement

T1 sequence (P21554 whole entry): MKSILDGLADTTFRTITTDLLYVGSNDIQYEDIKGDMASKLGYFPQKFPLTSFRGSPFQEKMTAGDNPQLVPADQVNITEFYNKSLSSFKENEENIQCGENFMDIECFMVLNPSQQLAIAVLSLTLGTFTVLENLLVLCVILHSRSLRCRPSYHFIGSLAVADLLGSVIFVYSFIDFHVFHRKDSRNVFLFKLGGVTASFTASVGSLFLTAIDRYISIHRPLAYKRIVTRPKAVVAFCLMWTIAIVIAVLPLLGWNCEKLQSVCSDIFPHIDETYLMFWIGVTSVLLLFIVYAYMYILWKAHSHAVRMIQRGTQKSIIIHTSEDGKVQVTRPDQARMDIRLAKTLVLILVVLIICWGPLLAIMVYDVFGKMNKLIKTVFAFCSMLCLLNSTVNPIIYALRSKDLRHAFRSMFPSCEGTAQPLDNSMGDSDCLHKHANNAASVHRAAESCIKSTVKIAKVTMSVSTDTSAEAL

Structure (SMILES) | Kb [2] | further results
CCNC1(C(N)=O)CCN(c2ncnc3c2nc(-c2ccccc2Cl)n3-c2ccc(Cl)cc2)CC1 [Compound 2, otenabant] |  | brain exposure [1]: ~33%
CC(C)(C)OC(=O)NC1(c2ccccc2)CCN(c2ncnc3c2nc(-c2ccccc2Cl)n3-c2ccc(Cl)cc2)CC1 [Compound 10, tert-Butyl N-{1-[8-(2-chlorophenyl)-9-(4-chlorophenyl)-9H-purin-6-yl]-4-phenylpiperidin-4-yl}carbamate] | 3.9 nM | MDCK-mdr1 A to B [3]: <1%
NC1(c2ccccc2)CCN(c2ncnc3c2nc(-c2ccccc2Cl)n3-c2ccc(Cl)cc2)CC1 [Compound 11, 1-[8-(2-Chlorophenyl)-9-(4-chlorophenyl)-9H-purin-6-yl]-4-phe-nylpiperidin-4-amine] | 15.9 nM | MDCK-mdr1 A to B [3]: <1%
CS(=O)(=O)NC1(c2ccccc2)CCN(c2ncnc3c2nc(-c2ccccc2Cl)n3-c2ccc(Cl)cc2)CC1 [Compound 12, N-{1-[8-(2-Chlorophenyl)-9-(4-chlorophenyl)-9H-purin-6-yl]-4-phenylpiperidin-4-yl}methanesulfonamide] |  | MDCK-mdr1 A to B [3]: <1%; brain penetration (in words) ([4]; SD rats, 10 mg/kg oral): limited brain penetration; time post dose of maximum concentration ([4]; SD rats, 10 mg/kg oral): 240 min; clearance (in words) ([4]; oral dosing in rats, 10 mg/kg): favorable clearance; oral absorption (in words) ([4]; oral dosing in rats, 10 mg/kg): excellent oral absorption
CC(C)(C)NC(=O)NC1(c2ccccc2)CCN(c2ncnc3c2nc(-c2ccccc2Cl)n3-c2ccc(Cl)cc2)CC1 [Compound 13a, 3-tert-Butyl-1-{1-[8-(2-chlorophenyl)-9-(4-chlorophenyl)-9H-purin-6-yl]-4-phenylpiperidin-4-yl}urea] | 19.2 nM | MDCK-mdr1 A to B [3]: <1%; metabolism in S9 fraction (in words) [5]: significant metabolism
CCNC(=O)NC1(c2ccccc2)CCN(c2ncnc3c2nc(-c2ccccc2Cl)n3-c2ccc(Cl)cc2)CC1 [Compound 13b, 1-{1-[8-(2-Chlorophenyl)-9-(4-chlorophenyl)-9H-purin-6-yl]-4-phenylpiperidin-4-yl}-3-ethylurea] | 443 nM | 
CCCCNC(=O)NC1(c2ccccc2)CCN(c2ncnc3c2nc(-c2ccccc2Cl)n3-c2ccc(Cl)cc2)CC1 [Compound 13e, 3-Butyl-1-{1-[8-(2-chlorophenyl)-9-(4-chlorophenyl)-9H-purin-6-yl]-4-phenylpiperidin-4-yl}urea] | 62 nM | 
CCOC(=O)CNC(=O)NC1(c2ccccc2)CCN(c2ncnc3c2nc(-c2ccccc2Cl)n3-c2ccc(Cl)cc2)CC1 [Compound 13f, Ethyl 2-[({1-[8-(2-chlorophenyl)-9-(4-chlorophenyl)-9H-purin-6-yl]-4-phenylpiperidin-4-yl}carbamoyl)amino]acetate] | 171 nM | 
CCCCNC(=O)N1CCC(Nc2ncnc3c2nc(-c2ccccc2Cl)n3-c2ccc(Cl)cc2)CC1 [Compound 14f, N-Butyl-4-{[8-(2-chlorophenyl)-9-(4-chlorophenyl)-9H-purin-6-yl]amino}piperidine-1-carboxamide] |  | CB2/CB1 Ki ratio [6]: >5
CCNC(=O)N1CCC[C@H](Nc2ncnc3c2nc(-c2ccccc2Cl)n3-c2ccc(Cl)cc2)C1 [Compound 16c, (3S)-3-{[8-(2-Chlorophenyl)-9-(4-chlorophenyl)-9H-purin-6-yl]-amino}-N-ethylpiperidine-1-carboxamide] | 1150 nM | 
CC(=O)N1CCC[C@H](Nc2ncnc3c2nc(-c2ccccc2Cl)n3-c2ccc(Cl)cc2)C1 [Compound 16d, 1-[(3S)-3-{[8-(2-Chlorophenyl)-9-(4-chlorophenyl)-9H-purin-6-yl]-amino}piperidin-1-yl]ethan-1-one] | 4450 nM | 
CS(=O)(=O)N1CCC[C@H](Nc2ncnc3c2nc(-c2ccccc2Cl)n3-c2ccc(Cl)cc2)C1 [Compound 16e, 8-(2-Chlorophenyl)-9-(4-chlorophenyl)-N-[(3S)-1-methanesulfonylpiperidin-3-yl]-9H-purin-6-amine] | 6040 nM | 
CCCNC(=O)NC1CCN(c2ncnc3c2nc(-c2ccccc2Cl)n3-c2ccc(Cl)cc2)CC1 [Compound 17e, 1-{1-[8-(2-chlorophenyl)-9-(4-chlorophenyl)-9H-purin-6-yl]-piperidin-4-yl}-3-propylurea] | 132 nM | 
CCCCNC(=O)NC1CCN(c2ncnc3c2nc(-c2ccccc2Cl)n3-c2ccc(Cl)cc2)CC1 [Compound 17f, 3-Butyl-1-{1-[8-(2-chlorophenyl)-9-(4-chlorophenyl)-9H-purin-6-yl]piperidin-4-yl}urea] | 49 nM | 
CC(=O)NC1CCN(c2ncnc3c2nc(-c2ccccc2Cl)n3-c2ccc(Cl)cc2)CC1 [Compound 17g, N-{1-[8-(2-Chlorophenyl)-9-(4-chlorophenyl)-9H-purin-6-yl]-piperidin-4-yl}acetamide] | 631 nM | 
CS(=O)(=O)NC1CCN(c2ncnc3c2nc(-c2ccccc2Cl)n3-c2ccc(Cl)cc2)CC1 [Compound 17h, N-{1-[8-(2-Chlorophenyl)-9-(4-chlorophenyl)-9H-purin-6-yl]-piperidin-4-yl}methanesulfonamide] | 71 nM | 

The next lines start with results.

Kb [2] | Structure (SMILES) | further results
199 nM | O=C(NC1CCCCC1)NC1(c2ccccc2)CCN(c2ncnc3c2nc(-c2ccccc2Cl)n3-c2ccc(Cl)cc2)CC1 [Compound 13g, 3-{1-[8-(2-Chlorophenyl)-9-(4-chlorophenyl)-9H-purin-6-yl]-4-phenylpiperidin-4-yl}-1-cyclohexylurea] | 
5710 nM | Clc1ccc(-n2c(-c3ccccc3Cl)nc3c(NC4CCNCC4)ncnc32)cc1 [Compound 14b, 8-(2-Chlorophenyl)-9-(4-chlorophenyl)-N-(piperidin-4-yl)-9H-purin-6-amine] | 
1150 nM | CCNC(=O)N1CCC(Nc2ncnc3c2nc(-c2ccccc2Cl)n3-c2ccc(Cl)cc2)CC1 [Compound 14c, 4-{[8-(2-Chlorophenyl)-9-(4-chlorophenyl)-9H-purin-6-yl]amino}-N-ethylpiperidine-1-carboxamide] | 
495 nM | CC(C)NC(=O)N1CCC(Nc2ncnc3c2nc(-c2ccccc2Cl)n3-c2ccc(Cl)cc2)CC1 [Compound 14d, 4-{[8-(2-Chlorophenyl)-9-(4-chlorophenyl)-9H-purin-6-yl]amino}-N-(propan-2-yl)piperidine-1-carboxamide] | 
1960 nM | CCCNC(=O)N1CCC(Nc2ncnc3c2nc(-c2ccccc2Cl)n3-c2ccc(Cl)cc2)CC1 [Compound 14e, 4-{[8-(2-Chlorophenyl)-9-(4-chlorophenyl)-9H-purin-6-yl]amino}-N-propylpiperidine-1-carboxamide] | 
1650 nM | CS(=O)(=O)N1CCC(Nc2ncnc3c2nc(-c2ccccc2Cl)n3-c2ccc(Cl)cc2)CC1 [Compound 14g, 8-(2-Chlorophenyl)-9-(4-chlorophenyl)-N-(1-methanesulfonylpiperidin-4-yl)-9H-purin-6-amine] | 
1500 nM | CCNC(=O)N1CCC[C@@H](Nc2ncnc3c2nc(-c2ccccc2Cl)n3-c2ccc(Cl)cc2)C1 [Compound 15c, (3R)-3-{[8-(2-Chlorophenyl)-9-(4-chlorophenyl)-9H-purin-6-yl]-amino}-N-ethylpiperidine-1-carboxamide] | 
920 nM | CC(=O)N1CCC[C@@H](Nc2ncnc3c2nc(-c2ccccc2Cl)n3-c2ccc(Cl)cc2)C1 [Compound 15d, 1-[(3R)-3-{[8-(2-Chlorophenyl)-9-(4-chlorophenyl)-9H-purin-6-yl]-amino}piperidin-1-yl]ethan-1-one] | 
346 nM | CS(=O)(=O)N1CCC[C@@H](Nc2ncnc3c2nc(-c2ccccc2Cl)n3-c2ccc(Cl)cc2)C1 [Compound 15e, 8-(2-Chlorophenyl)-9-(4-chlorophenyl)-N-[(3R)-1-methanesulfonylpiperidin-3-yl]-9H-purin-6-amine] | 
149 nM | CCNC(=O)NC1CCN(c2ncnc3c2nc(-c2ccccc2Cl)n3-c2ccc(Cl)cc2)CC1 [Compound 17c, 1-{1-[8-(2-Chlorophenyl)-9-(4-chlorophenyl)-9H-purin-6-yl]-piperidin-4-yl}-3-ethylurea] | 
133 nM | CC(C)NC(=O)NC1CCN(c2ncnc3c2nc(-c2ccccc2Cl)n3-c2ccc(Cl)cc2)CC1 [Compound 17d, 1-{1-[8-(2-Chlorophenyl)-9-(4-chlorophenyl)-9H-purin-6-yl]-piperidin-4-yl}-3-(propan-2-yl)urea] | 
